Results taken from ChEMBL document CHEMBL4627263, “Hi-JAK-ing the ubiquitin system: The design and physicochemical optimisation of JAK PROTACs” (Bioorg Med Chem, 2020).
Activity calls are given as the source filed them. No cut-off for these calls is given here.

Legend:
[1] = biological target: T1, E3 ubiquitin-protein ligase XIAP/Tyrosine-protein kinase JAK1 (Homo sapiens) (UniProt P23458+P98170); assay: Protac activity at IAP/JAk1 in human PBMC cells assessed as reduction in IL2-induced IFNgamma production measured after 1 hr; assay type: cell-based
T1 sequence (P23458 whole entry, looked up): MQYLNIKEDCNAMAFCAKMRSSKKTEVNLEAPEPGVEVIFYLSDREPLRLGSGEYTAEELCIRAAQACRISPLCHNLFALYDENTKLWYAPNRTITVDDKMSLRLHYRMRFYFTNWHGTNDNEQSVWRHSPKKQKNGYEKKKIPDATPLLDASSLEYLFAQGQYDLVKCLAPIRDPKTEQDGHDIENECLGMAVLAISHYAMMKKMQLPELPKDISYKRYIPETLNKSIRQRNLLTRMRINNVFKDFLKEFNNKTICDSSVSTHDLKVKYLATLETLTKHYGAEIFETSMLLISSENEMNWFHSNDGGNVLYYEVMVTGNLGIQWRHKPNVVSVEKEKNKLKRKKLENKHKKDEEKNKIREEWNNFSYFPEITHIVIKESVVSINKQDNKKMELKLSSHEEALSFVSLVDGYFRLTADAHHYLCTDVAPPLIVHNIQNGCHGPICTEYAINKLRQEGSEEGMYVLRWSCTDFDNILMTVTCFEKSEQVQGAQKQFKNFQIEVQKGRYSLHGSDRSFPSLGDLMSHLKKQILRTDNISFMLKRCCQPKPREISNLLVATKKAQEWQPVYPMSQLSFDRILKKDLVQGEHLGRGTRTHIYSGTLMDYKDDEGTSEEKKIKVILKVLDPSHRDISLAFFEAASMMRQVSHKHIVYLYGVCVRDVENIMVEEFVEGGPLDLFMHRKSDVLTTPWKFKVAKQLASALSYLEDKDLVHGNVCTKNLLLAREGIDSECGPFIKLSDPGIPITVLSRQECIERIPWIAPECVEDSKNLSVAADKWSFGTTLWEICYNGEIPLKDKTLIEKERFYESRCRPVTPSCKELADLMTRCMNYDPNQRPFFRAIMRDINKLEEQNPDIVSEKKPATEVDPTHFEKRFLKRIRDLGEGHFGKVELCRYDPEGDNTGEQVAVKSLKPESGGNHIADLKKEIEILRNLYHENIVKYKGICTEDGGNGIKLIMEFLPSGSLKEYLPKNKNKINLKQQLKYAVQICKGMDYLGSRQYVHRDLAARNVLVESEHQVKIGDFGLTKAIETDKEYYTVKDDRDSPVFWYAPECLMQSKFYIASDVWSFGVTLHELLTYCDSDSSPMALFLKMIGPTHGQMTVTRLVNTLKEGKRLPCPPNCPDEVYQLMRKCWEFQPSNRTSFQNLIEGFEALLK
T1 sequence (P98170 whole entry, looked up): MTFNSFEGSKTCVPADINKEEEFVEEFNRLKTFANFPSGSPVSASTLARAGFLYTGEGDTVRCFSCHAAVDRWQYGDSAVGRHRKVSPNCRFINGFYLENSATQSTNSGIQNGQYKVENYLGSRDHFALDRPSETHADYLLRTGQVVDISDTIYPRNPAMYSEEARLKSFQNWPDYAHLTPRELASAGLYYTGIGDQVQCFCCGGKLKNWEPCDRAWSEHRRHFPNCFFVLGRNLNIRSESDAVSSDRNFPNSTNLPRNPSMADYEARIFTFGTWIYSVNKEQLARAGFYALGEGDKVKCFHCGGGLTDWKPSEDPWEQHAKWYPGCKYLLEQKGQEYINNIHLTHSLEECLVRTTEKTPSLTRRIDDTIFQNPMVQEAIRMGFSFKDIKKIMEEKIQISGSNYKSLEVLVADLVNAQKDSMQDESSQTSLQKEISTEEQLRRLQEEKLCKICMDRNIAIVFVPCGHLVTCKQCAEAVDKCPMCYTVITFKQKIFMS
Summary of the method: (§1)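 Human PBMCs were given a 1 h compound incubation in the IL-2-stimulated assay, with IFNγ signalling as the cellular potency readout, reported as pIC50.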

[2] = biological target: T2, E3 ubiquitin-protein ligase XIAP/Tyrosine-protein kinase JAK2 (Homo sapiens) (UniProt O60674+P98170); assay: Protac activity at IAP/JAK2 in human THP1 cells assessed as increase in JAK2 degradation up to 10 uM after 24 hrs by Western blot analysis relative to control; assay type: cell-based; details: THP-1
T2 sequence (O60674 whole entry, looked up): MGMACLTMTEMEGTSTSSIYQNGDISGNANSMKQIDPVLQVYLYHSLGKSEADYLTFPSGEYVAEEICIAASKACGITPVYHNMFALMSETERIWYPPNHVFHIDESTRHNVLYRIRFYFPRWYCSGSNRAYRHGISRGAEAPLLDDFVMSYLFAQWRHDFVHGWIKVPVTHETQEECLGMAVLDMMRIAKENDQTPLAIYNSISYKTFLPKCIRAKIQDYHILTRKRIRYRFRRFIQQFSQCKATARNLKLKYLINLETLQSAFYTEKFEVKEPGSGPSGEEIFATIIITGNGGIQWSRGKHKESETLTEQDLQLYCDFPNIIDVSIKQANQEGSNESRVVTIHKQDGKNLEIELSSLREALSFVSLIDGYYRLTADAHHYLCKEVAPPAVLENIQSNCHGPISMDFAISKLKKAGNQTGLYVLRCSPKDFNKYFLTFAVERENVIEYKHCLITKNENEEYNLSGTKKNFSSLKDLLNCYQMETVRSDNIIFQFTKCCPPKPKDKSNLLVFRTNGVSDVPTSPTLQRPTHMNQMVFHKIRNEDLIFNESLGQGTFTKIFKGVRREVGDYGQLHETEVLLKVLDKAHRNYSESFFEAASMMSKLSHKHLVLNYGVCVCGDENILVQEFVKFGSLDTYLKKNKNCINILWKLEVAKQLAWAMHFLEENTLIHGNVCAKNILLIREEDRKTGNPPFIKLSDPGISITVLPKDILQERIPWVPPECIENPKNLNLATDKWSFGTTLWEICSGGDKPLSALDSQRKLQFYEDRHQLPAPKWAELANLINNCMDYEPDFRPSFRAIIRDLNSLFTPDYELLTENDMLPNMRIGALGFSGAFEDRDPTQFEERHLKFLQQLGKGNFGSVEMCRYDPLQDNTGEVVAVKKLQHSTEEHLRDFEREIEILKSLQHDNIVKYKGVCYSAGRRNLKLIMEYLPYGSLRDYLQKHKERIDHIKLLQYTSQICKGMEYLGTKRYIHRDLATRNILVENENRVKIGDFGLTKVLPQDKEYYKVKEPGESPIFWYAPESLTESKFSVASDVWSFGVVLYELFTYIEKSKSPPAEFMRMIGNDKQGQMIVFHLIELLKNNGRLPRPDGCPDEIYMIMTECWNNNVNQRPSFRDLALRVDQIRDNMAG
T2 sequence (P98170 whole entry, looked up): as the sequence (P98170 whole entry, looked up) above
Summary of the method: (§2)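 Unstimulated THP-1 cells were exposed to PROTAC across 0.6–10 µM for 24 h. JAK1/JAK2 levels were read by automated Western blot using antibodies detecting only unphosphorylated JAK. % degradation is relative to basal levels in DMSO-treated cells, as the mean of separate experiments (n ≥ 3). Significance was assessed by one-tailed Student's t-test at each concentration.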

[3] = biological target: T1, E3 ubiquitin-protein ligase XIAP/Tyrosine-protein kinase JAK1 (Homo sapiens); assay: Protac activity at IAP/JAK1 in human THP1 cells assessed as increase in JAK1 degradation at 10 uM after 24 hrs by Western blot analysis; assay type: cell-based; details: THP-1; summary of the method: as §2
[4] = biological target: T2, E3 ubiquitin-protein ligase XIAP/Tyrosine-protein kinase JAK2 (Homo sapiens); assay: Protac activity at IAP/JAK2 in human THP1 cells assessed as increase in JAK2 degradation at 10 uM after 24 hrs by Western blot analysis relative to control; assay type: cell-based; details: THP-1; summary of the method: as §2
[5] = Lipophilicity, log D of the compound at pH 7.4 by chromatographic method; assay type: physicochemical; details: buffer
[6] = biological target: T1, E3 ubiquitin-protein ligase XIAP/Tyrosine-protein kinase JAK1 (Homo sapiens); assay: Protac activity at IAP/JAK1 in human THP1 cells assessed as increase in JAK1 degradation up to 10 uM after 24 hrs by Western blot analysis; assay type: cell-based; details: THP-1; summary of the method: as §2
[7] = biological target: T1, E3 ubiquitin-protein ligase XIAP/Tyrosine-protein kinase JAK1 (Homo sapiens); assay: Protac activity at IAP/JAK1 in human THP1 cells assessed as increase in JAK1 degradation at 5 uM after 24 hrs by Western blot analysis relative to control; assay type: cell-based; details: THP-1; summary of the method: as §2
JAK3/JAK1 = JAK3/JAK1 (Homo sapiens, UniProt P23458+P52333); assay: Inhibition of JAK1/JAK3 in human PBMC cells assessed as reduction in IL2-induced IFNgamma production; assay type: cell-based; summary of the method: as §1
Sequence of JAK3/JAK1 (P23458 whole entry, one chain of several): as the sequence (P23458 whole entry, looked up) above

[8] = biological target: Tyrosine-protein kinase JAK2 (Homo sapiens, UniProt O60674); assay: Inhibition of JAK2 (unknown origin)
Sequence of Tyrosine-protein kinase JAK2 (O60674 whole entry): as the sequence (O60674 whole entry, looked up) above
Summary of the method: (§3)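 Isolated biochemical JAK enzyme assays. pIC50 values are means of multiple separate experiments (n ≥ 2).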

[9] = biological target: T2, E3 ubiquitin-protein ligase XIAP/Tyrosine-protein kinase JAK2 (Homo sapiens); assay: Protac activity at IAP/JAK2 in human THP1 cells assessed as increase in JAK2 degradation at 5 uM after 24 hrs by Western blot analysis relative to control; assay type: cell-based; details: THP-1; summary of the method: as §2
Homo sapiens [10] = species: Homo sapiens; assay: Selectivity ratio, difference between pIC50 for JAK1 (unknown origin) to pIC50 for inhibition of JAK1/JAK3 in human PBMC cells assessed as reduction in IL2-induced IFNgamma production; assay type: cell-based
Summary of the method: (§4)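 Permeability surrogate calculated as drop-off = 10^(biochemical JAK1 or JAK3 pIC50 − IL2 PBMC pIC50). The cellular step used a 1 h incubation.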

[11] = biological target: Tyrosine-protein kinase JAK1 (Homo sapiens, UniProt P23458); assay: Inhibition of JAK1 (unknown origin); summary of the method: as §3
Sequence of Tyrosine-protein kinase JAK1 (P23458 whole entry): as the sequence (P23458 whole entry, looked up) above

[12] = biological target: T3, Tyrosine-protein kinase JAK3 (Homo sapiens, UniProt P52333); assay: Inhibition of JAK3 (unknown origin); summary of the method: as §3
T3 sequence (P52333 whole entry): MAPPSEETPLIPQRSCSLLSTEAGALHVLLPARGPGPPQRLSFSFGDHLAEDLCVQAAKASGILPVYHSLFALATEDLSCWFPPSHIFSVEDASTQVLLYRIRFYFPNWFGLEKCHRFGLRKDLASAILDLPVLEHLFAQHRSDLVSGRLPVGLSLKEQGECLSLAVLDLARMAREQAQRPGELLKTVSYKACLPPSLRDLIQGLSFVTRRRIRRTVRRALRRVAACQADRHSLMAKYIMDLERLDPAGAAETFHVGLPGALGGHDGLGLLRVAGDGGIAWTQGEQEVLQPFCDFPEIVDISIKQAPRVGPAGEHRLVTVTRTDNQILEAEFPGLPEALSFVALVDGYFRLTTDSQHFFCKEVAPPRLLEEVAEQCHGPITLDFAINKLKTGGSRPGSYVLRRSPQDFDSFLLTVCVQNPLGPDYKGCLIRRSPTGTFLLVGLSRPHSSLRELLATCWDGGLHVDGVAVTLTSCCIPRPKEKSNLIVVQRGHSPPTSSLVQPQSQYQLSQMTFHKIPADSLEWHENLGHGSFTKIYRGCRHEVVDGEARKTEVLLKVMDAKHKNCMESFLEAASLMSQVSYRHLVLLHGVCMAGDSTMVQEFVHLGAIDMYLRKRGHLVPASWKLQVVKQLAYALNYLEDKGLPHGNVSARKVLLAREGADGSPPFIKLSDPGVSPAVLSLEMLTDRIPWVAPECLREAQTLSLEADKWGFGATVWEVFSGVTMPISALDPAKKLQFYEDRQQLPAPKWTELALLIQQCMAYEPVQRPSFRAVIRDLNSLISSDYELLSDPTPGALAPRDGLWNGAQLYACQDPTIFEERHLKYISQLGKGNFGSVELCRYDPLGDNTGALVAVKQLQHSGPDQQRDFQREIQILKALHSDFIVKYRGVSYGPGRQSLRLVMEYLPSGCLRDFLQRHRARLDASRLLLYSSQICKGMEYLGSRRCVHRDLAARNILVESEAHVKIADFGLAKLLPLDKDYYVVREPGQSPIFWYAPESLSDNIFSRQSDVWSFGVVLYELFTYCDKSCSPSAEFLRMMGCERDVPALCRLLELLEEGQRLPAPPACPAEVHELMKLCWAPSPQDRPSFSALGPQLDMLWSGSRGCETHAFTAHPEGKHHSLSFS

[13] = biological target: T2, E3 ubiquitin-protein ligase XIAP/Tyrosine-protein kinase JAK2 (Homo sapiens); assay: Protac activity at IAP/JAK2 in human THP1 cells assessed as increase in JAK2 degradation at 5 uM after 24 hrs in presence of IAP ligand by Western blot analysis; assay type: cell-based; details: THP-1
Summary of the method: (§5)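 Unstimulated THP-1 cells were co-treated for 24 h with PROTAC and increasing concentrations of free, active IAP ligand. JAK1/JAK2 protein was quantified by automated Western blot against DMSO-treated basal levels, as the mean of n ≥ 3 separate experiments. Significance was assessed by one-tailed t-test.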

[14] = biological target: T1, E3 ubiquitin-protein ligase XIAP/Tyrosine-protein kinase JAK1 (Homo sapiens); assay: Protac activity at IAP/JAK1 in human THP1 cells assessed as increase in JAK1 degradation at 5 uM after 24 hrs in presence of IAP ligand by Western blot analysis; assay type: cell-based; details: THP-1; summary of the method: as §5
Homo sapiens [15] = species: Homo sapiens; assay: Selectivity ratio, difference between pIC50 for JAK3 (unknown origin) to pIC50 for inhibition of JAK1/JAK3 in human PBMC cells assessed as reduction in IL2-induced IFNgamma production; assay type: cell-based; summary of the method: as §4
[16] = biological target: T2, E3 ubiquitin-protein ligase XIAP/Tyrosine-protein kinase JAK2 (Homo sapiens); assay: Protac activity at IAP/JAK2 in human THP1 cells assessed as increase in JAK2 degradation in presence of proteasome inhibitor MG132 by immunoprecipitation assay; assay type: cell-based; details: THP-1
[17] = biological target: T2, E3 ubiquitin-protein ligase XIAP/Tyrosine-protein kinase JAK2 (Homo sapiens); assay: Protac activity at IAP/JAK2 in human THP1 cells assessed as increase in JAK2 ubiquitination by immunoprecipitation assay; assay type: cell-based; details: THP-1
[18] = biological target: T1, E3 ubiquitin-protein ligase XIAP/Tyrosine-protein kinase JAK1 (Homo sapiens); assay: Protac activity at IAP/JAK1 in human THP1 cells assessed as increase in JAK1 degradation in presence of proteasome inhibitor MG132 by immunoprecipitation assay; assay type: cell-based; details: THP-1

Activity [1]	Activity [2]	chromatographic logD [5]	Activity [6]	Activity [7]	Activity [9]	Compound	further results
inactive	< 35%	5 to 8	Active	–	–	CN[C@@H](C)C(=O)N[C@H](C(=O)N1C[C@@H](NC(=O)CCCCCCCCCOc2cc(F)cc(CNc3nc(Nc4cnn(C)c4)ncc3Cl)c2F)C[C@H]1C(=O)N[C@@H]1CCCc2ccccc21)C1CCCCC1	Activity [3]: inactive; Activity [4]: inactive
–	–	6	–	inactive	inactive	COc1cc(-c2cnc3cccc(-c4cc(F)c(CN5CCS(=O)(=O)CC5)c(F)c4)c3n2)ccc1OCCCN1CCOCC1	IC50 (JAK3/JAK1): 316 nM; IC50 [8]: 0.251 nM; Selectivity ratio (Homo sapiens [10]): 40; IC50 [11]: 7.94 nM; IC50 [12]: 7.94 nM; Activity [13]: inactive; Activity [14]: inactive; Selectivity ratio (Homo sapiens [15]): 40
inactive	< 35%	5 to 8	Active	48%	65%	CN[C@@H](C)C(=O)N[C@H](C(=O)N1C[C@@H](NC(=O)CCCCCCCCCN2CCN(CCCOc3ccc(-c4cnc5cccc(-c6cc(F)c(CN7CCS(=O)(=O)CC7)c(F)c6)c5n4)cc3OC)CC2)C[C@H]1C(=O)N[C@@H]1CCCc2ccccc21)C1CCCCC1	Activity [16]: inactive; Activity [17]: Active; Activity [18]: inactive; Activity [13]: inactive; Activity [14]: inactive
inactive	< 35%	5 to 8	Active	–	–	CN[C@@H](C)C(=O)N[C@H](C(=O)N1C[C@@H](NC(=O)COCCOCCOCCOCCOc2cc(F)cc(CNc3nc(Nc4cnn(C)c4)ncc3Cl)c2F)C[C@H]1C(=O)N[C@@H]1CCCc2ccccc21)C1CCCCC1	–
–	–	–	–	inactive	inactive	CN[C@H](C)C(=O)N[C@@H](C(=O)N1C[C@H](NC(=O)CCCCCCCCCN2CCN(CCCOc3ccc(-c4cnc5cccc(-c6cc(F)c(CN7CCS(=O)(=O)CC7)c(F)c6)c5n4)cc3OC)CC2)C[C@@H]1C(=O)N[C@H]1CCCc2ccccc21)C1CCCCC1	–
inactive	< 35%	5 to 8	Active	–	–	CN[C@@H](C)C(=O)N[C@H](C(=O)N1C[C@@H](NC(=O)CCCCCCCCCn2cc(Nc3ncc(Cl)c(NCc4cc(F)ccc4F)n3)cn2)C[C@H]1C(=O)N[C@@H]1CCCc2ccccc21)C1CCCCC1	–
inactive	< 35%	5 to 8	Active	–	–	CN[C@@H](C)C(=O)N[C@H](C(=O)N1C[C@@H](NC(=O)COCCOCCOCCOCCn2cc(Nc3ncc(Cl)c(NCc4cc(F)ccc4F)n3)cn2)C[C@H]1C(=O)N[C@@H]1CCCc2ccccc21)C1CCCCC1	–
inactive	< 35%	5 to 8	Active	–	–	CN[C@@H](C)C(=O)N[C@H](C(=O)N1C[C@@H](NC(=O)COCCOCCOCCOCCN2CCN(CCCOc3ccc(-c4cnc5cccc(-c6cc(F)c(CN7CCS(=O)(=O)CC7)c(F)c6)c5n4)cc3OC)CC2)C[C@H]1C(=O)N[C@@H]1CCCc2ccccc21)C1CCCCC1	–
–	–	3.5	–	–	–	OCCn1cc(Nc2ncc(Cl)c(NCc3cc(F)ccc3F)n2)cn1	IC50 (JAK3/JAK1): 7.94 nM; IC50 [8]: 0.316 nM; Selectivity ratio (Homo sapiens [10]): > 50; IC50 [11]: < 0.158 nM; IC50 [12]: 1 nM; Selectivity ratio (Homo sapiens [15]): 8
